Assay results from different studies.
Protocols differ between the studies behind these lines.
KCNA1: Potassium voltage-gated channel subfamily A member 1 (KCNA1, Homo sapiens, UniProt Q09470)
INSR: Insulin receptor (INSR, Homo sapiens, UniProt P06213)

COc1ccc(S(=O)(=O)N(CC(=O)NO)CC(C)C)cc1  inhibition (Collagenase 3 (MMP13, Homo sapiens, UniProt P45452); enzyme activity, inhibitor; 0.5 µM): 51.2%
CNCCCC12CCC(c3ccccc31)c1ccccc12  inhibition (KCNA1; ion current, inhibitor, patch clamp; 3 µM): 2.68%
Cc1cc(NC(=O)c2cccc(NC(=O)/C=C/CN(C)C)c2)ccc1Nc1nccc(-c2cccnc2)n1  remaining binding (INSR; binding, competition with immobilised ligand; 1 µM): 81%
CC[C@H](C)[C@H](NC(=O)[C@H](CCC(N)=O)NC(=O)[C@H](CCCNC(=N)N)NC(=O)[C@H](CO)NC(=O)[C@H](Cc1c[nH]cn1)NC(=O)[C@@H]1CCCN1C(=O)[C@H](C)NC(=O)[C@H](CO)NC(=O)[C@H](CC(C)C)NC(=O)CNC(=O)[C@@H]1CCCN1C(=O)[C@H](CCC(N)=O)NC(=O)[C@H](CCC(N)=O)NC(=O)[C@H](CCCNC(=N)N)NC(=O)[C@H](CO)NC(=O)CNC(=O)[C@H](CO)NC(=O)[C@H](CO)NC(=O)[C@H](CCC(=O)O)NC(=O)[C@@H]1CCCN1C(=O)[C@@H]1CCCN1C(=O)[C@@H]1CCCN1C(=O)[C@H](CO)NC(=O)[C@H](CC(C)C)NC(=O)[C@H](CO)NC(=O)[C@@H](NC(=O)CN)[C@@H](C)O)C(=O)N1CCC[C@H]1C(=O)N[C@@H](C)C(=O)N1CCC[C@H]1C(=O)N[C@@H](CCC(N)=O)C(=O)NCC(=O)N[C@@H](C)C(=O)N[C@H](C(=O)N[C@@H](CC(C)C)C(=O)N[C@H](C(=O)N[C@@H](CCC(N)=O)C(=O)N[C@@H](CCCNC(=N)N)C(=O)N[C@@H](CCC(=O)O)C(=O)N[C@@H](CCCCN)C(=O)N[C@@H](CC(=O)O)C(=O)N[C@@H](CC(C)C)C(=O)N1CCC[C@H]1C(=O)N[C@@H](CC(N)=O)C(=O)N[C@@H](Cc1ccc(O)cc1)C(=O)N[C@@H](CC(N)=O)C(=O)N[C@@H](Cc1c[nH]c2ccccc12)C(=O)N[C@@H](CC(N)=O)C(=O)N[C@@H](CO)C(=O)N[C@@H](Cc1ccccc1)C(=O)NCC(=O)N[C@@H](CC(C)C)C(=O)N[C@@H](CCCNC(=N)N)C(=O)N[C@@H](Cc1ccccc1)C(N)=O)C(C)C)C(C)C  Emax (KiSS-1 receptor (KISS1R, Homo sapiens, UniProt Q969F8, Y302A); inositol phosphate, agonist; HEK293): 94.9%
CNc1ncc2c(/C=C/C(=O)N3CCC(OC)CC3)nn(Cc3cccc(C(F)(F)F)c3)c2n1  remaining activity (Cyclin-dependent kinase 3, with cyclin E1 (CDK3, Homo sapiens, UniProt Q00526); enzyme activity, inhibitor, radiometric; 1 µM): 93%
COc1cc(-c2cncc3c2CN(C)Cc2cc(N4CCNCC4)ccc2-3)cc(OC)c1OC  remaining activity (Serine/threonine-protein kinase N2 (PKN2, Homo sapiens, UniProt Q16513); enzyme activity, inhibitor; 1 µM): 112%
O=C1NC(=O)C(c2ccccc2)(c2ccccc2)N1  inhibition (KCNA1; ion current, inhibitor, patch clamp; 30 µM): 20.6%
C=CC(=O)N1CCC(COCC(=O)N2CCN(c3nc(-c4cnc(N)nc4C(F)F)nc(N4CCOC[C@@H]4C)n3)CC2)CC1  remaining binding (Serine/threonine-protein kinase SBK1 (SBK1, Homo sapiens, UniProt Q52WX2); binding, competition with immobilised ligand; 1 µM): 100%
CCCN1C[C@H](CSC)C[C@@H]2c3cccc4[nH]cc(c34)C[C@H]21  inhibition (KCNA1; ion current, inhibitor, patch clamp; 30 µM): 34.8%
Cc1cc([C@@H](C)Nc2ccccc2C(=O)O)c2nc(N3CCC(F)(F)CC3)c(C#N)c(=O)n2c1  remaining binding (INSR; binding, competition with immobilised ligand; 1 µM): 100%
